Assay results from ChEMBL document CHEMBL1914304 (J Med Chem, 2011).

Experiments:
[1] = target: T1, Potassium/sodium hyperpolarization-activated cyclic nucleotide-gated channel 2 (Homo sapiens) (UniProt Q9UL51); test: Inhibition of HCN2 at 10 uM after 5 mins by patch clamp assay
T1 sequence (whole entry): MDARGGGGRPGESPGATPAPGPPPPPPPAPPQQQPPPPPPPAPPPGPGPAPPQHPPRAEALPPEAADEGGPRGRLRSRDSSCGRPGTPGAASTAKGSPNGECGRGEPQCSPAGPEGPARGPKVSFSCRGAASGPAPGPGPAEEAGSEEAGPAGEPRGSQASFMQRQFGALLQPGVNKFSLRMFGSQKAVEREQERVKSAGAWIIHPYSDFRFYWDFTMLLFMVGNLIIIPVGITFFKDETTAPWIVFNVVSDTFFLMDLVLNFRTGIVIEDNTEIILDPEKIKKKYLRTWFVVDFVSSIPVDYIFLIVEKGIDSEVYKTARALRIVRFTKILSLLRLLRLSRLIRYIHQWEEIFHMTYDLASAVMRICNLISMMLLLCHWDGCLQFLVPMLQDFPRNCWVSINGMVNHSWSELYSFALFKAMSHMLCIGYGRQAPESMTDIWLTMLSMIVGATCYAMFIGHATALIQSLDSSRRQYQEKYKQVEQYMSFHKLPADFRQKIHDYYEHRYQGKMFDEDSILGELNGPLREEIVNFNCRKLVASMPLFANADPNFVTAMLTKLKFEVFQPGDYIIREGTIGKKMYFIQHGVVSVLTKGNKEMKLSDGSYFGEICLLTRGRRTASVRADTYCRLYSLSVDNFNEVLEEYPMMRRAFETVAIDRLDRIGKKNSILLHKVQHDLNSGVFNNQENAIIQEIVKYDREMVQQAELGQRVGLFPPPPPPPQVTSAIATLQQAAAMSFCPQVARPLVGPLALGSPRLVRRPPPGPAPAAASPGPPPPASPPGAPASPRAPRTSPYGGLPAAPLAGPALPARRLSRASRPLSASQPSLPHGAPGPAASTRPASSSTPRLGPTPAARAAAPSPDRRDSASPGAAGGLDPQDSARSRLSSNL
Method in brief: (§1)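 Cardiac ion channel panel run by a contract lab on an automated parallel patch-clamp system at room temperature. Each of 12 cardiac channels was tested with 10 µM compound for 5 min exposure, in two cells per channel (n ≥ 2). Values are reported as mean % inhibition.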

[2] = target: Potassium voltage-gated channel subfamily A member 5 (Homo sapiens) (UniProt P22460); test: Inhibition of Kv1.5 at 10 uM after 5 mins by patch clamp assay; method in brief: as §1
Potassium voltage-gated channel subfamily A member 5 (Homo sapiens), sequence (P22460 whole entry): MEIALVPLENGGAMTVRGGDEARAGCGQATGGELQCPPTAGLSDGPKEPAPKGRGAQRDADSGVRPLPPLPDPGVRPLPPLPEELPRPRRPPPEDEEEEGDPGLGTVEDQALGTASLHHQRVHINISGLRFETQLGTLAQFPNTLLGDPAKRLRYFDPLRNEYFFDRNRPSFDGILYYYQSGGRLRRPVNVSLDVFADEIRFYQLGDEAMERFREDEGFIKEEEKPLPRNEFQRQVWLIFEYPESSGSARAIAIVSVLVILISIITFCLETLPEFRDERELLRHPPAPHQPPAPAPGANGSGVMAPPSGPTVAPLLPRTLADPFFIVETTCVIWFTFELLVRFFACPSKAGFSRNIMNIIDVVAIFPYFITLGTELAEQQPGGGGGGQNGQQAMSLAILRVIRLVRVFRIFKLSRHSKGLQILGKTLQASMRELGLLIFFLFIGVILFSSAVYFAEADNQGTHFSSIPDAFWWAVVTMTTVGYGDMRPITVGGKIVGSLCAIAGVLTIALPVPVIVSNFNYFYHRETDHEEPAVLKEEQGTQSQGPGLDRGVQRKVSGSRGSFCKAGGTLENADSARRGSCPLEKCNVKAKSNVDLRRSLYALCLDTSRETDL

Compound: CCCNCC(O)COc1ccccc1C(=O)CCc1ccccc1 (racemic) [PROPAFENONE]
- inhibition [1]: 47.8%
- inhibition [2]: 65.4%
